Assay results gathered from unrelated publications.
Lines come from different studies, so protocols differ.
Target: Mitogen-activated protein kinase kinase kinase 3 (MAP3K3, Homo sapiens, UniProt Q99759)
Residues used in one study (Q99759 1-626): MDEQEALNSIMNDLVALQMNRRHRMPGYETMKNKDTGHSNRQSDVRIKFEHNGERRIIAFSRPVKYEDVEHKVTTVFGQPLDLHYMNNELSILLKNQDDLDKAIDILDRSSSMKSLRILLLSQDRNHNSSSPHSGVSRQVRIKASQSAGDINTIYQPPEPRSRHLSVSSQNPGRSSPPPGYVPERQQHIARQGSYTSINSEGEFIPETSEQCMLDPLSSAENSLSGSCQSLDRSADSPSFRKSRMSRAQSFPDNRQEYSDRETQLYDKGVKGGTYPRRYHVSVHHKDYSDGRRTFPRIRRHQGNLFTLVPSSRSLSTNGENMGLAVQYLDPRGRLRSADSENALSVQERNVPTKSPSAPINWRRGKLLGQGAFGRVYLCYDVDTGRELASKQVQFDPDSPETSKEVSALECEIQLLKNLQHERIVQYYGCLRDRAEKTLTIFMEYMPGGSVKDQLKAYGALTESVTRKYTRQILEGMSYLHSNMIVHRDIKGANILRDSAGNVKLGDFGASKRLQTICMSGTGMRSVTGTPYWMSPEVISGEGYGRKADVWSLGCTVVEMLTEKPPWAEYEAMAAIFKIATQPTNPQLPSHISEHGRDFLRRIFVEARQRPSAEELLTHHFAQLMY

SMILES	assay	setting	quantity	value
CO[C@@H]1[C@H](N(C)C(=O)c2ccccc2)C[C@H]2O[C@]1(C)n1c3ccccc3c3c4c(c5c6ccccc6n2c5c31)C(=O)NC4	enzyme activity, inhibitor	1 µM	inhibition	86%
Cc1cc(O)c(-c2ccc([C@@H](C)CN(C)C)cc2)c2c1[nH]c(=O)c1sccc12	enzyme activity, inhibitor	0.1 µM	inhibition	0.395%
CCCCC(=O)Nc1ccc(-c2ccc3ncn(CCC)c(=O)c3c2)cn1	binding, competition with immobilised ligand	0.5 µM	remaining binding	100%
C#Cc1cc(-c2cc(Nc3nc(N[C@@H](C)c4ccc(F)cn4)ncc3Cl)n[nH]2)ccc1C=O	enzyme activity, inhibitor	0.2 µM	inhibition	48.8%
CC#CC(=O)N1CCC[C@H]1c1nc(-c2ccc(C(=O)Nc3ccccn3)cc2)c2c(N)nccn12	enzyme activity, inhibitor	1 µM	inhibition	25%
CN1CCN(C(=O)c2ccc(NC(=O)Nc3ccc(N(C)c4ccnc(Nc5ccc(CS(C)(=O)=O)cc5)n4)cc3)cc2)CC1	binding, competition with immobilised ligand	1 µM	remaining binding	57%
C1=C/COCc2cc(ccc2OCCN2CCCC2)Nc2nccc(n2)-c2cccc(c2)COC/1	binding	0.1 µM	remaining binding	53%
C[C@H]1CC[C@H](n2c3cnccc3c3cnc(Nc4ccc5c(n4)CCN(C(=O)CO)C5)nc32)CC1	binding, competition with immobilised ligand	1 µM	remaining binding	81%
CC(C)S(=O)(=O)c1ccc2nccc(Nc3ccc4sc(C5CCCC5)nc4c3)c2c1	enzyme activity, inhibitor	1 µM	activity vs control	105%
